b-catenin transl: alters nuclear translocation of beta-catenin in HeLa cells. immunofluorescence imaging. nuclear translocation activity, % at 5 µM. 190,000 tested, 0.3% active. AID 1665;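 active = nuclear translocation activity above 50% at 5 µM, with a well cell count of 50 or more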;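 note: per-cell ratio of nuclear to cytoplasmic median beta-catenin stain intensity; plate controls were DMSO negative control for no effect and GSK-3 inhibitor IX positive control for full effect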
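System: HeLa cells, endogenous beta-catenin; compound dosing: 5 µM primary single dose, 0.1% DMSO, 0.02–20 µM confirmation series; incubation: 24 h compound exposure at 37°C, 5% CO2; signal: beta-catenin immunofluorescence imaging with DAPI; evaluation: % activation, nuclear-to-cytoplasmic median beta-catenin signal ratio per cell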
STAT1 blocker: reduces IFN-gamma driven STAT1 reporter signal; 200,000 tested, 0.35% active; NIH 3T3 STAT1-luciferase reporter, luminescence; inhibition, % at 5.5 µM;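 active = inhibition above a set limit, the mean inhibition across all tested compounds plus 3 SD, cut at about 34% in these data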;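 note: 0% = IFN-gamma with DMSO and 100% = IFN-gamma with 300 µM nifuroxazide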
STAT3 act: STAT3 signaling activation. 190,000 tested, 0.91% active. AID 871. U3A cells, IL-6 STAT3-luciferase reporter, luminescence; 100% = signal with IL-6 EC80 alone. activation (% of control), % at 5.6 µM;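 active = activation above the screen-wide mean of compound activation plus 3 SD, cut at about 130% in these data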;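 note: 0% = background luminescence of wells with medium and substrate only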
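Test system: Human STAT1-deficient U3A cells with stable STAT3-luciferase reporter | Also added: Interleukin-6, 33 ng/mL | Timing: Compound pre-incubation 1 h before IL-6, then 6 h stimulation at 37 °C | Technique: Luciferase reporter luminescence | Read-out: Percent of IL-6-only median luminescence | Benchmarks: IL-6-only wells as 100% reference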
MT stabilizer: microtubule stabilizers in HeLa cells; % tubulin-high responders, % at 10 µM; 200,000 tested, 0.83% active; HeLa tubulin immunostaining HCS, 24 h; share of cells brighter than vehicle mean+2SD;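 active = plate Z-score above 3 for both tubulin-high and condensed-nucleus cell shares, with cell loss under 80%, at 10 µM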;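 note: anti alpha tubulin signal scored within the nucleus-defined area of each cell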
STAT3 blocker: reduces IL-6 driven STAT3 reporter signal; inhibition, % at 5.5 µM; 190,000 tested, 0.89% active; U3A cells, IL-6 STAT3-luciferase reporter, luminescence; host cell line lacks STAT1; AID 862;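 active = inhibition above the mean inhibition across all screened compounds plus 3 SD, cut at about 44% in these data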;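 note: 0% = DMSO only wells and 100% = 100 µM nifuroxazide control wells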
An asterisk follows results filed as active; nt = not tested or not shown. A selection: hits, their analogues and other compounds. The true share with any hit is near 2.4%.

SMILES | b-catenin transl | STAT1 blocker | STAT3 act | MT stabilizer | STAT3 blocker
COC(=O)c1ccc2c(c1)C(C)(C)C(/C=C/c1ccc(O)cc1)=[N+]2C | 41 | -23 | 67 | 41* | 41
Cc1c(C(=O)NCc2ccc3c(c2)OCO3)oc2ccc(S(=O)(=O)N3CCC(C)CC3)cc12 | -3 | 3 | 93 | 3 | 12
COc1ccccc1S(=O)(=O)Cc1ccc(C(=O)N2CCN(c3cccc(Cl)c3)CC2)o1 | 44 | 1 | 91 | 48* | 20
O=C(c1cc(-c2cccnc2)nc2ccccc12)N1CCCc2ccccc21 | -3 | 12 | 82 | 14* | 21
OCCNc1c2ccccc2nc2c(F)c(F)c(F)c(F)c12 | 56* | -7 | 94 | 2 | 10
COc1ccc(C2CC(c3ccc4ccccc4c3OC(C)=O)=NN2C(C)=O)cc1 (stereo unspecified) | 0 | nt | nt | nt | nt
CCC1=NN(C(=O)Cc2ccc(OC)cc2)C(O)(C(F)(F)F)C1 (stereo unspecified) | -2 | 3 | 104 | 3 | 3
COc1cccc(-n2cnc3sc(C)cc3c2=O)c1 | -2 | -8 | 98 | 1 | 5
CCOc1cc(C(=O)Nc2cnccn2)cc(OCC)c1OCC | 4 | 0 | 104 | 38* | -1
CC(C)N1CCN(Cc2ccc(C#CCCO)cc2)CC1CCO (stereo unspecified) | 1 | 3 | 103 | 3 | 2
Cc1ccc(N=C/C(C(=O)C(F)(F)F)=C(\O)c2cccs2)cc1 | nt | 54* | 27 | 3 | 84*
C=CCN(c1ccccc1Cl)S(=O)(=O)c1cccc(C(=O)OCC(=O)N(C)C2CCS(=O)(=O)C2)c1 (stereo unspecified) | -2 | 2 | 100 | 2 | 0
CCCc1cc(=O)oc2c3c(c4c(c12)OC(C)(C)C=C4)OC(C)C(C)C3O (stereo unspecified) | 2 | nt | nt | nt | nt
COc1ccc(NC(=O)N(Cc2cc3ccc(OC)cc3[nH]c2=O)CC2CCCO2)cc1 (stereo unspecified) | 1 | -2 | 109 | 13* | -8
Cc1ccc(C(=O)Nc2cccc(C(=O)O)c2)cc1 | nt | 82* | 19 | 2 | 98*
Cc1c(C(=O)C(=O)N2CC=C(c3ccccc3)CC2)c2ccccc2n1C | 62* | 14 | 108 | 15 | -7
O=C(NCc1ccco1)c1cnn2cccnc12 | 1 | -4 | 104 | 5 | -3
CC(NC(=O)c1cccc(Cn2cc([N+](=O)[O-])cn2)c1)c1ccc(C(C)(C)C)cc1 (stereo unspecified) | nt | 3 | 106 | 46* | -8
Cc1cc(C)c(NC(=O)NC(=O)C(Cl)(Cl)Cl)c(C)c1 | -1 | -4 | 105 | 2 | -1
O=C1Nc2ccc(Br)cc2C1(O)Cc1ccccn1 (stereo unspecified) | 2 | 4 | 104 | 2 | -1
Cc1ccc2nc3sc(C(=O)N4CCCc5ccccc54)c(N)c3cc2c1 | 0 | 2 | 81 | 28* | 29
COCCOC(=O)c1[nH]c2c(c1C)C(=O)CC(c1ccc(F)cc1)C2 (stereo unspecified) | 78* | 12 | 85 | 22* | 23
COc1ccc(C(=O)NC(=S)Nc2cccc(S(=O)(=O)N3CCOCC3)c2)cc1 | 0 | -2 | 86 | 22* | 18
C/C(=N\Nc1ccc(F)cc1F)c1ccc(F)cc1 | -1 | -14 | 86 | 3 | 20
CCCc1noc2c1C(c1cc(Br)ccc1F)C(C#N)=C(N)N2 (stereo unspecified) | 0 | 4 | 101 | 7 | 7
SMILES | b-catenin transl | STAT1 blocker | STAT3 act | MT stabilizer | STAT3 blocker
OCCCn1c(-c2ccccc2)csc1=Nc1ccccc1 | 2 | 3 | 103 | 3 | 2
COc1ccc2cc(CN(CC3CCCO3)C(=O)Nc3ccccc3OC)c(=O)[nH]c2c1 (stereo unspecified) | -1 | 5 | 87 | 23* | 17
CCOC(=O)c1cc(C#N)c(SCc2ccc(C#N)cc2)nc1C | nt | -4 | 136* | 2 | -36
Cc1ccc(NC(=O)CSc2nnc(-c3ccco3)c(-c3ccco3)n2)cc1 | 97* | -4 | 107 | 29* | -7
Cc1nn(-c2ccccc2)c(Cl)c1/C=N/Nc1ccc(Cl)c(C(=O)O)c1 | -2 | 42* | 63 | 5 | 44*
COCCCN1C(=O)c2[nH]nc(-c3ccccc3O)c2C1c1ccc(Cl)cc1 (stereo unspecified) | 0 | 0 | 104 | 44* | -2
O=C(c1ccc2c(=O)n(C3CCCC3)c(=S)[nH]c2c1)N1CCCCCC1 | 0 | 20 | 78 | 4 | 34
CCN(CC(=O)Nc1ccccc1-c1ccccc1)Cc1nc2ccccc2c(=O)[nH]1 | 20 | 8 | 107 | 25* | -6
CCc1nnc(NC(=O)C2(C)COC(c3ccc(OC)cc3)OC2)s1 (stereo unspecified) | nt | 2 | 104 | 3 | -1
COc1cc([N+](=O)[O-])cc2cc(C(=O)N3CCCC3)c(=O)oc12 | -3 | 2 | 97 | 2 | 5
COc1ccc2oc(C(=O)OCC(=O)/C(C#N)=C(\C)N)c(C)c2c1 | -4 | -26 | 104 | 2 | 0
Cc1cc(Nc2ccc(F)cc2F)n2nc(C)nc2n1 | -3 | 5 | 105 | 4 | -5
CCOC(=O)N/N=C(/c1ccccc1)C1CCCCC1 | 3 | 0 | 96 | 6 | 5
COC(=O)c1c(C)oc2ccc(N(C(=O)c3ccncc3)S(=O)(=O)c3ccc(C)cc3C)cc12 | 0 | 8 | 100 | 14* | -3
CCN1/C(=C/c2ccc3cc(C)ccc3[n+]2C)Sc2ccc3sccc3c21 | nt | 28 | 88 | 77* | 19
Cc1cc(C)c(S(=O)(=O)Nc2cc(SCC(=O)O)c(O)c3ccccc23)cc1C | 3 | 4 | 135* | 2 | -42
COc1ccc(/C(N)=N/OC(=O)c2cccc([N+](=O)[O-])c2C)cc1 | -1 | -12 | 134* | 3 | -31
COC(=O)c1cn(C(=O)c2ccccc2Cl)c2ccccc12 | 11 | 4 | 100 | 18* | 10
Oc1ccccc1/C=N/N1CCCCC1 | -1 | -16 | 93 | 4 | 8
O=C(/C=C\Nc1ccc2c(c1)OCO2)c1ccc2c(c1)OCO2 | 1 | 51* | 51 | 1 | 60*
COc1ccc(N2CC(C(=O)N/N=C/c3ccc(C)cc3)CC2=O)cc1 (stereo unspecified) | 54* | 0 | 105 | 21 | -4
Cc1cc(C(=O)N2CCN(S(=O)(=O)c3ccccc3F)CC2)c(C)o1 | -2 | 1 | 105 | 2 | -5
ClCc1nnc(-c2cc3c(s2)CCCC3)o1 | 0 | 1 | 106 | 1 | 2
CCOC(=O)C(C)Oc1cccc2c(=O)n(CC(=O)NCc3ccc4c(c3)OCO4)ccc12 (stereo unspecified) | 73* | -9 | 102 | 16* | 6
Cc1cccc(C2N=C(N)Nc3nc4ccccc4n32)c1 (stereo unspecified) | 0 | nt | nt | nt | nt
CC(/C=N/NC(=O)c1cc(-c2ccc(Cl)cc2)nc2ccccc12)=C\c1ccco1 | 235* | 11 | 93 | 14 | 7

Screening data: PubChem BioAssay, several laboratories
